Results as given in ChEMBL document CHEMBL1154485, “Novel 2-aryl-naphtho[1,2-d]oxazole derivatives as potential PTP-1B inhibitors showing antihyperglycemic activities” (Eur J Med Chem, 2009).

How the values were obtained:
Rattus norvegicus [1] = test: Antihyperglycemic activity against sucrose-loaded Charles-Foster Wistar albino rat assessed as reduction in blood glucose at 100 mg/kg, po administered 30 mins before sucrose challenge relative to control; type: functional; parameters: scale not given: the % may be the effect or the level left
In short: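 Male Charles Foster/Wistar rats, 160 ± 20 g, fasted 16 h, selected at 60e80 mg/dl glucose, groups of 5-6. Compound given orally at 100 mg/kg in 1.0% gum acacia; sucrose 10.0 g/kg orally 30 min later. Glucose read by glucometer at 30-120 min. Percent activity derived from AUC versus vehicle.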

[2] = molecular target: T1, Tyrosine-protein phosphatase non-receptor type 1 (Homo sapiens, UniProt P18031); test: Inhibition of PTP1B assessed as residual enzyme activity
T1 sequence (P18031 whole entry): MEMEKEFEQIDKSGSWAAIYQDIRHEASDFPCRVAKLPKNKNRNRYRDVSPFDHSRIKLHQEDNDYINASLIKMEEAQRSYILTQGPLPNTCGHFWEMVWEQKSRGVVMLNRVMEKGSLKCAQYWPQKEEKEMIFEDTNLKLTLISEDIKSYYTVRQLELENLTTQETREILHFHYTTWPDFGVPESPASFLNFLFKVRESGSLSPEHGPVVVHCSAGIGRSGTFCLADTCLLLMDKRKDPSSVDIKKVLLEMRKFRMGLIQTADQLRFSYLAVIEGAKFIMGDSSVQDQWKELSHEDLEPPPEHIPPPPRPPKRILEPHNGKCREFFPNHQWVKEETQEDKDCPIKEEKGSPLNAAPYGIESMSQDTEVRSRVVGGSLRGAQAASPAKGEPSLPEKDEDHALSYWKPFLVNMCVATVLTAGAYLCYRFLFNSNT
In short: (§1)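 PTP-1B pre-incubated 10 min with compound, with or without 0.01% Triton X-100. Reaction: 10 mM pNPP in 50 mM HEPES pH 7.0 with 1 mM DTT and 2 mM EDTA, 30 min at 37 °C. Stopped with 0.1 N NaOH, p-nitrophenolate read at 410 nm (ε 1.78×10⁴ M⁻¹cm⁻¹). Single-concentration screen was the mean of three independent sets. Sodium orthovanadate served as standard.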

[3] = molecular target: T1, Tyrosine-protein phosphatase non-receptor type 1; test: Inhibition of PTP1B assessed as residual enzyme activity in presence of Triton X-100; in short: as §1
Rattus norvegicus [4] = test: Antihyperglycemic activity against sucrose-challenged streptozotocin-induced fasted Sprague-Dawley rat assessed as reduction in blood glucose at 100 mg/kg, po administered 30 mins before sucrose challenge measured after 24 hrs post sucrose dose relative to control; type: functional; parameters: scale not given: the % may be the effect or the level left
In short: (§2)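 Male Sprague Dawley rats, 160 ± 20 g, overnight fasted, given streptozotocin 45 mg/kg i.p. in citrate buffer pH 4.5. Rats at 144-270 mg/dl glucose after 48 h were used, 5-6 per group. Oral dose 100 mg/kg in 1.0% gum acacia, sucrose 2.5 g/kg 30 min later. Glucose read at 30-300 min and 24 h. Activity derived from AUC versus control.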

Rattus norvegicus [5] = test: Antihyperglycemic activity against sucrose-challenged streptozotocin-induced fasted Sprague-Dawley rat assessed as reduction in blood glucose at 100 mg/kg, po administered 30 mins before sucrose challenge measured after 5 hrs post sucrose dose relative to control; type: functional; parameters: scale not given: the % may be the effect or the level left; in short: as §2
Mus musculus [6] = organism: Mus musculus; test: Antihyperglycemic activity against C57BL/KsBom db/db type 2 diabetic mouse model assessed as decrease in postprandial blood glucose level on day 3 by OGTT relative to control; type: functional; parameters: concentration or dose not given beside the values
Mus musculus [7] = organism: Mus musculus; test: Antihyperglycemic activity against C57BL/KsBom db/db type 2 diabetic mouse model assessed as decrease in postprandial blood glucose level on day 10 by OGTT relative to control; type: functional; parameters: scale not given: the % may be the effect or the level left
In short: (§3)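 Male and female C57BL/KsBom-db mice, 12e18 weeks, 40e50 g, ten used, vehicle 1.0% gum acacia. Day 6 postprandial protocol: glucose read at -0.5 and 0 h, then at 1, 2, 3, 4 and 6 h after dosing. Day 10 OGTT: overnight fast, drug given at -30 min, glucose 3 g/kg at 0 min, glucose read at 30-120 min.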

Mus musculus [8] = organism: Mus musculus; test: Antihyperglycemic activity against C57BL/KsBom db/db type 2 diabetic mouse model assessed as decrease in postprandial blood glucose level on day 6 by OGTT relative to control; type: functional; parameters: scale not given: the % may be the effect or the level left; in short: as §3
Mus musculus [9] = test: Antidyslipidemic activity in C57BL/KsBom db/db diabetic mouse assessed as reduction in plasma cholesterol level at 100 mg/kg, po; type: functional; parameters: scale not given: the % may be the effect or the level left
In short: (§4)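 Male and female C57BL/KsBom-db mice, 12e18 weeks, 40e50 g, ten per experiment, housed by sex at 23 °C on a 12/12 h cycle. Test drug given orally at 100 mg/kg in gum acacia (1.0%); vehicle controls received gum acacia only. Dosing ran 10 days. Effects on triglyceride, cholesterol and HDL are reported as % change.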

Mus musculus [10] = test: Antidyslipidemic activity in C57BL/KsBom db/db diabetic mouse assessed as increase in high-density lipoprotein cholesterol level at 100 mg/kg, po; type: functional; in short: as §4
Mus musculus [11] = test: Antidyslipidemic activity in C57BL/KsBom db/db diabetic mouse assessed as reduction in plasma triglyceride level at 100 mg/kg, po; type: functional; parameters: scale not given: the % may be the effect or the level left; in short: as §4

| SMILES | Activity (Rattus norvegicus [1]) [%] | IC50 [2] [µM] | Ki [2] [µM] | IC50 [3] [µM] | Ki [3] [µM] | Activity (Rattus norvegicus [4]) [%] | Activity (Rattus norvegicus [5]) [%] | Activity (Mus musculus [6]) [%] | further results |
| --- | --- | --- | --- | --- | --- | --- | --- | --- | --- |
| O=C(O)COc1ccc(-c2nc3c(ccc4ccccc43)o2)cc1 | 4.6 | – | – | – | – | – | – | – | – |
| c1ccc2c(c1)ccc1oc(-c3ccc(OCCN4CCCC4)cc3)nc12 | 8.7 | 5.71 | 34.2 | 5.7 | 37 | – | – | – | – |
| c1ccc2c(c1)ccc1oc(-c3ccc(OCCCN4CCCCC4)cc3)nc12 | 25 | – | – | – | – | 11.2 | 13.4 | – | – |
| c1ccc2c(c1)ccc1oc(-c3ccc(OCCCN4CCCC4)cc3)nc12 | 17.2 | – | – | – | – | 12.9 | 12.6 | – | – |
| COc1ccc(NCCCOc2ccc(-c3nc4c(ccc5ccccc54)o3)cc2)cc1 | 11.8 | – | – | – | – | – | – | – | – |
| CCCCN(C)CCCOc1ccc(-c2nc3c(ccc4ccccc43)o2)cc1 | 14.7 | – | – | – | – | 9.2 | 7.8 | – | – |
| CCOC(=O)COc1ccc(-c2nc3c(ccc4ccccc43)o2)cc1 | 11.4 | – | – | – | – | – | – | – | – |
| O=C(O)CCCOc1ccc(-c2nc3c(ccc4ccccc43)o2)cc1 | 5.8 | – | – | – | – | – | – | – | – |
| Oc1ccc(-c2nc3c(ccc4ccccc43)o2)cc1 | 10.8 | – | – | – | – | – | – | – | – |
| CCN(CC)CCCOc1ccc(-c2nc3c(ccc4ccccc43)o2)cc1 | 20.5 | 3.4 | 40.5 | 3.36 | 41 | 13.6 | 11.5 | 10.8 | – |
| ClCCCOc1ccc(-c2nc3c(ccc4ccccc43)o2)cc1 | 7.4 | – | – | – | – | – | – | – | – |
| c1ccc2c(c1)ccc1oc(-c3ccc(OCCN4CCCCC4)cc3)nc12 | 26.9 | 1.9 | 27.5 | 1.86 | 27.1 | 15.7 | 16.4 | 10.4 | – |
| CCN(CC)CCOc1ccc(-c2nc3c(ccc4ccccc43)o2)cc1 | 21.7 | 4.6 | 35 | 4.55 | 35.5 | 9.7 | 11.4 | – | – |
| CCCCCCCCNCCCOc1ccc(-c2nc3c(ccc4ccccc43)o2)cc1 | 15 | – | – | – | – | – | – | – | – |
| CN(C)CCOc1ccc(-c2nc3c(ccc4ccccc43)o2)cc1 | 35.9 | 3.51 | 25.1 | 3.56 | 28.7 | 25.7 | 27.9 | 18.9 | Activity (Mus musculus [7]): 23.6%; Activity (Mus musculus [8]): 21.4%; Activity (Mus musculus [9]): 17.6%; Activity (Mus musculus [10]): 3%; Activity (Mus musculus [11]): 10.5% |
| CN(C)CCCOc1ccc(-c2nc3c(ccc4ccccc43)o2)cc1 | 25.2 | 3.5 | 34.1 | 3.52 | 36.3 | 20.3 | 15.6 | 16.7 | – |
| CCCCN(C)CCOc1ccc(-c2nc3c(ccc4ccccc43)o2)cc1 | 35.3 | 2.5 | 44.4 | 2.52 | 41 | 18.7 | 17.4 | 22.3 | Activity (Mus musculus [7]): 24.1%; Activity (Mus musculus [8]): 22.4%; Activity (Mus musculus [9]): 12.2%; Activity (Mus musculus [10]): 1.3%; Activity (Mus musculus [11]): 7.5% |
| CCOC(=O)CCCOc1ccc(-c2nc3c(ccc4ccccc43)o2)cc1 | 9.5 | – | – | – | – | – | – | – | – |
| CC(=O)Oc1ccc(-c2nc3c(ccc4ccccc43)o2)cc1 | 16.8 | – | – | – | – | – | – | – | – |
| Cc1ccc(NCCCOc2ccc(-c3nc4c(ccc5ccccc54)o3)cc2)cc1 | 17.2 | – | – | – | – | 15.2 | 14.6 | – | – |
| Cc1ccc(S(=O)(=O)NC(=O)NN2CC3CCCC3C2)cc1 (configuration not stated) [GLICLAZIDE] | 44.8 | – | – | – | – | – | 27.7 | 17.4 | – |
| COc1ccc(Cl)cc1C(=O)NCCc1ccc(S(=O)(=O)NC(=O)NC2CCCCC2)cc1 [GLYBURIDE] | 33.9 | – | – | – | – | – | 32.8 | 13.6 | – |
| CN(C)C(=N)NC(=N)N [METFORMIN] | 12.9 | – | – | – | – | 20.2 | – | 11.2 | – |
